The subject of series [1] is Leishmania donovani. Put plainly: Antileishmanial activity against Leishmania donovani MHOM/SD/62/1S-CL2D axenic amastigotes after 3 days by tetrazolium dye based colorimetric assay. Format: functional, organism-based. Particulars: 72 h. The method in brief:
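Axenic amastigotes adapted from promastigotes and kept in amastigote medium at 37 °C. 6 × 10^4 cells per well, 2-fold compound dilutions, 3 days at 37 °C in 5% CO2. Growth read as tetrazolium (CellTiter) absorbance at 490 nm several hours after dye addition. IC50 from a four-parameter dose-response fit. Three or more separate experiments.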

Series [2] has as its system Vero. Put plainly: Cytotoxicity against african green monkey Vero cells after 3 days by tetrazolium dye based colorimetric assay. It counts as cell-based. The settings on record: Chlorocebus sabaeus, 72 h. The method in brief: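 Vero cells were grown in alpha-MEM with 10% HI-FBS. 1 × 10^3 cells per well received 2-fold compound dilutions for 3 days at 37 °C, 5% CO2. Growth was read as tetrazolium (CellTiter) absorbance at 490 nm. IC50 by four-parameter dose-response fit.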

Series [3] can be described thus: Cytotoxicity against CD1 mouse macrophages assessed as infected macrophages at 3.1 uM after 72 hrs. Format: cell-based. The settings on record: macrophage.
Series [4] relates to Leishmania amazonensis. Put plainly: Antileishmanial activity against beta-lactamase transfected Leishmania amazonensis in CD1 mouse macrophages assessed as infected macrophages after 72 hrs. Format: functional, organism-based. The method in brief:
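Starch-elicited peritoneal macrophages from CD-1 mice were plated at 1 × 10^6 cells/ml and adhered overnight. They were infected overnight at 34 °C with β-lactamase-expressing L. amazonensis (5 × 10^6 cells/ml) and washed. Twofold compound dilutions were applied for 72 h at 34 °C. Cells were lysed in 0.1% Triton X-100 with 100 µM nitrocefin for 4 h at 37 °C and read at A490. IC50 by four-parameter fit.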

Series [5] can be described thus: Cytotoxicity against CD1 mouse macrophages at 6.3 uM after 72 hrs. Particulars: macrophage. It counts as cell-based.
Series [6] is described as follows: Lipophilicity, log P of the compound. Format: physicochemical. The settings on record: octanol/water. The method in brief:
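clogP was calculated with the ChemAxon/Marvin program.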

The subject of series [7] is Leishmania donovani. Put plainly: Antiparasitic activity against Leishmania donovani promastigotes assessed as reduction of membrane potential by rhodamine 123 assay. Format: functional. The method in brief: (§1)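 Promastigotes at 1 × 10^6 cells/ml were exposed to compounds in 1% DMSO for 24 h, at 10 µM and above. FCCP 100 µM for 2 h served as positive control. Cells were then stained with 1 µM rhodamine 123 for 1 h and read by flow cytometry. Results are % fluorescence reduction against vehicle controls. Three experiments, SEM.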

Series [8] has as its system Leishmania donovani. Put plainly: Reduction of parasitemia in Leishmania donovani LV82 promastigotes infected BALB/c mouse at 50 mg/kg/day, ip for 5 days relative to control. It counts as functional. Set-up: scale not given: the % may be the effect or the level left. Particulars: route intraperitoneal.
Series [9] concerns Leishmania donovani. Kind of series: Antileishmanial activity against Leishmania donovani promastigotes assessed as induction of ROS production in by flow cytometric detection at 1 uM after 24 hrs. Format: functional, organism-based. The method in brief: (§2)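 Log-phase promastigotes were loaded with 10 µg/ml CM-H2DCFDA in FBS-free medium for 60 min at 25 °C. They were then resuspended at 1 × 10^6 cells/ml and exposed to compounds in 1% DMSO for 24 h. Fluorescence was read by flow cytometry on 10,000 cells and normalized to vehicle controls (=1.0). H2O2 250 µM served as positive control. Three experiments, SEM.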
For orientation: A flow cytometer gives signals particle by particle.

A short description of series [10]: Cytotoxicity against CD1 mouse macrophages at 13 uM after 72 hrs. Format: cell-based. Particulars: macrophage.
In series [11] the test system is Leishmania donovani. Kind of series: Antileishmanial activity against Leishmania donovani promastigotes assessed as induction of ROS production in by flow cytometric detection at 0.1 uM after 24 hrs. Format: functional, organism-based. The method in brief: as §2
Series [12] relates to Leishmania donovani. Kind of series: Antileishmanial activity against Leishmania donovani promastigotes assessed as induction of ROS production in by flow cytometric detection at 100 uM after 24 hrs. Format: functional, organism-based. The method in brief:
as §2

Series [13] has as its system Leishmania donovani. Put plainly: Reduction of parasitemia in Leishmania donovani LV82 promastigotes infected BALB/c mouse at 25 mg/kg/day, ip for 5 days relative to control. It counts as functional. Set-up: scale not given: the % may be the effect or the level left. The settings on record: route intraperitoneal. The method in brief:
(§3)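 Infected BALB/c mice were dosed i.p. once daily for 5 days, starting 7 days post-infection. Vehicles were 10% DMSO/70% cremophor-ethanol (3:1)/20% PBS, or PBS for miltefosine. On day 14, Giemsa-stained liver smears were scored as amastigotes per 1000 liver cells × liver weight (mg) and compared with vehicle controls. 4–5 mice per group, SD.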

For series [14], the system named is Leishmania donovani. Put plainly: Antileishmanial activity against Leishmania donovani promastigotes assessed as induction of ROS production in by flow cytometric detection at 10 uM after 24 hrs. It counts as functional, organism-based. The method in brief:
as §2

In series [15] the test system is Leishmania donovani. Put plainly: Antiparasitic activity against Leishmania donovani promastigotes assessed as reduction of membrane potential 10 uM by rhodamine 123 assay. Set-up: scale not given: the % may be the effect or the level left. Format: functional. The method in brief:
as §1

The subject of series [16] is Leishmania donovani. Put plainly: Reduction of parasitemia in Leishmania donovani infected BALB/c mouse at 3 mg/kg/day, ip for 5 days relative to control. It counts as functional. Set-up: scale not given: the % may be the effect or the level left. The settings on record: route intraperitoneal. The method in brief:
as §3

Activity calls are given as the source filed them. The calls are words filed in the database; no cut-off is given here. Where only a bound is given, the exact number is not on record here.

In ChEMBL document CHEMBL1140848, “Redox-active dinitrodiphenylthioethers against Leishmania: synthesis, structure-activity relationships and mechanism of action studies” (Bioorg Med Chem, 2009) one finds IC50, Activity and logP data, which are given here for 22 compounds.

`O=C(O)c1ccccc1Sc1c([N+](=O)[O-])cc(C(F)(F)F)cc1[N+](=O)[O-]`: the IC50 (in general, the concentration at which inhibition is half-maximal) in series [1] came to 7.3 µM.

For `O=[N+]([O-])c1cc(C(F)(F)F)cc([N+](=O)[O-])c1SC1CCCCC1`, in [1], the IC50 came to 35 µM.

The compound `Cc1cc(Sc2ccc([N+](=O)[O-])cc2)c(Cl)cc1Cl` had a half-inhibitory concentration (IC50) in [1] of 88 µM.

Compound `Cc1cc(Sc2ncc(C(F)(F)F)cc2[N+](=O)[O-])c(Cl)cc1Cl` returned an IC50 in [1] of 59 µM.

For `O=[N+]([O-])c1cc(C(F)(F)F)cc([N+](=O)[O-])c1Sc1ccc(Cl)cc1Cl`, the IC50 in series [1] was determined as 0.4 µM; in series [2], 4.3 µM; in series [4], 2.6 µM. In addition, the Activity entry in [3] is listed as “Toxic”.

Take `O=[N+]([O-])c1cc(C(F)(F)F)cc([N+](=O)[O-])c1Nc1ccc(Cl)cc1Cl`: the IC50 in series [1] is 25 µM.

For the compound `O=[N+]([O-])c1cc(C(F)(F)F)cc([N+](=O)[O-])c1Sc1ccccc1`, the figures for the IC50 in series [1], in series [2] and in series [4] were 0.96 µM, 6 µM and 2.6 µM, respectively. The Activity entry in series [5] was “Toxic”.

`COc1cc([C@@H]2c3cc4c(cc3[C@H](O)[C@H]3COC(=O)[C@H]23)OCO4)cc(OC)c1OC` [PODOFILOX] came in with an IC50 in [2] of 0.023 µM.

`CCSc1c([N+](=O)[O-])cc(C(F)(F)F)cc1[N+](=O)[O-]` showed an IC50 in [1] of 98 µM.

For `Cc1cccc(Sc2c([N+](=O)[O-])cc(C(F)(F)F)cc2[N+](=O)[O-])c1`, the IC50 in series [1] came to 1.6 µM; in series [2] it was 7.3 µM; in series [4], 2.4 µM. Besides, the Activity entry in [5] is listed as “Toxic”.

Regarding `Cc1cc(Sc2c([N+](=O)[O-])cc(C(F)(F)F)cc2[N+](=O)[O-])c(Cl)cc1Cl`, the figures for the IC50 in [1], in series [2] and in series [4] were 0.56 µM, 9.7 µM and 3.4 µM, respectively. In addition, the logP – broadly, the decadic logarithm of the partition coefficient of the neutral form, usually between octanol and water – in series [6] came to 6.85. Further, the results for the Activity entry in series [7], in series [8] and in series [10] were “Dose-dependent effect”, -2% and “Toxic”, respectively. For the same compound, the outcome in series [9] and in [11] was inactive. Further, in series [12], the outcome was Active.

In series [1], `Cc1cc(Sc2ccc(C(F)(F)F)cc2[N+](=O)[O-])c(Cl)cc1Cl` registered an IC50 of 98 µM.

`O=[N+]([O-])c1cc(C(F)(F)F)cc([N+](=O)[O-])c1Oc1ccc(Cl)cc1Cl` returned an IC50 in series [1] of 3.4 µM.

For `COc1ccc(Sc2c([N+](=O)[O-])cc(C#N)cc2[N+](=O)[O-])cc1`, the Activity in series [13] was found to be 28%.

As for `COc1ccc(Sc2c([N+](=O)[O-])cc(C(F)(F)F)cc2[N+](=O)[O-])cc1`, the IC50 is 1.9 µM in series [1], 12 µM in series [2] and 5.1 µM in series [4].

Turning to `Cc1cc([N+](=O)[O-])c(Sc2cc(C)c(Cl)cc2Cl)c([N+](=O)[O-])c1`, the IC50 in series [1] is above 200 µM. Further, in series [7], the Activity is below 20%. For the same compound, the outcome in series [9], in series [11] and in series [14] was inactive.

Consider `Cc1cc(Sc2c([N+](=O)[O-])cc(C#N)cc2[N+](=O)[O-])c(Cl)cc1Cl`, for which the IC50 in [1] was 1 µM; in series [2], 11 µM; in series [4], 5.8 µM. Also, the results for the Activity entry in series [10] and in series [15] were “Toxic” and 90%, respectively. Moreover, the result in [14] and in series [12] was Active.

With `O=[N+]([O-])c1cc(C(F)(F)F)cc([N+](=O)[O-])c1Sc1ccc(O)cc1`, in series [1], the IC50 was found to be 3.3 µM.

For the compound `Cc1cc(Sc2c(C(F)(F)F)cc(C(F)(F)F)cc2C(F)(F)F)c(Cl)cc1Cl`, the IC50 in series [1] turned out to be 100 µM.

As for `CCCCCCCCCCCCCCCCOP(=O)([O-])OCC[N+](C)(C)C` [MILTEFOSINE], the Activity in series [16] is reported as 41%.

`Cc1cc(Sc2c([N+](=O)[O-])cccc2[N+](=O)[O-])c(Cl)cc1Cl`: in [1], the IC50 is 23 µM. The Activity in series [7] is below 20%.

Turning to `Cc1cc(Sc2c([N+](=O)[O-])cc([N+](=O)[O-])cc2C(F)(F)F)c(Cl)cc1Cl`, the IC50 in series [1] came out at 0.62 µM; in series [2], 5.2 µM; in series [4], 1.8 µM. For the same compound, the Activity result in [5] is “Toxic”.
